# Source: PubChem
# STAT1 activator = STAT1 signaling activation | NIH 3T3 STAT1-luciferase reporter, IFN-gamma, luminescence; 100% = IFN-gamma alone, no compound | hit rate 2.6% among 200,000 | activation (% of control), % at 5.5 µM;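 active = activation above the screen-wide mean activation plus 3 SD, cut at about 130% in these data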;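 also: raw ratio to IFN-gamma control signal so 100% means no change and 0% no light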
# FLuc act counter = firefly luciferase counter-screen for stimulation assays. P08659. activation factor at 10 µM. 200,000 tested, under 10 active. ATPlite luciferase biochemical, luminescence, 10 min; 0 = ATP-free wells, 1 = DMSO control;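 active = luciferase activation factor, scaled between plate controls, of at least 2 with compound at 10 µM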
# Target sequence (P08659 whole entry, looked up): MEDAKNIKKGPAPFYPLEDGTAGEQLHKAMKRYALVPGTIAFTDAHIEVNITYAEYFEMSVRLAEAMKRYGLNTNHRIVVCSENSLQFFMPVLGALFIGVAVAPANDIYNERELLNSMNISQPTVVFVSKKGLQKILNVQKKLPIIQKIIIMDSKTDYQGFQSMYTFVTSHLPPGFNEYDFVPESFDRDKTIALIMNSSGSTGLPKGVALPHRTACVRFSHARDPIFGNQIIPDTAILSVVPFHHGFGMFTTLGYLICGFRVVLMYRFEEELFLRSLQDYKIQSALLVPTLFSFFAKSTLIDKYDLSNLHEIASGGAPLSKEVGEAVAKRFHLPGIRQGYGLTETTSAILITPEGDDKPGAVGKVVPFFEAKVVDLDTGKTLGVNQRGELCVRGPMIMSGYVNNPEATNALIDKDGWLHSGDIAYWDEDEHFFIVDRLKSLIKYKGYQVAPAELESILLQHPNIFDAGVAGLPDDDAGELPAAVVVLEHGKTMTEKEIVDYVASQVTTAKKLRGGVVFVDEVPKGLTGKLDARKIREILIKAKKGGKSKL
#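 System: luciferase plus luciferin reagent, cell-free; medium: PBS as buffer for the ATP substrate; dosing: test compounds dosed from 2 mM stocks in 100% DMSO; timing: 10 min post-reagent at room temperature; measured by: luminescence measurement of luciferase light output; evaluation: luciferase activation, seen as luminescence increase over controls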
# APP 5'UTR act = activates APP 5'UTR luciferase reporter; AID 1276; activation, % at 2 µM; hit rate 1% among 190,000; SH-SY5Y APP 5'UTR luciferase reporter, luminescence; zero percent = DMSO vehicle wells;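 active = activation above a set limit, based on mean plus 3 SD of controls, cut at about 140% in these data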
# FLuc inhib CS = inhibits firefly luciferase, flagging false hits in luciferase inhibition screens | inhibition, % at 10 µM | AID 1006 | ATPLite firefly luciferase biochemical luminescence, 10 min | hit rate 1.5% among 200,000 | P08659;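 active = inhibition above about 50% when tested at 10 µM, limit read from the data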
# NF-kB expr up = raises NF-kB expression in human neuronal cells; hit rate 1.6% among 190,000; NF-kB reporter expression; hits give high values; fold change at 12.5 µM; in the data active = fold change above about 3.3
# APP transl inh = APP translation inhibition; SH-SY5Y APP 5'UTR-luciferase reporter, luminescence; hit rate 0.82% among 190,000; inhibition, % at 2 µM; AID 1285;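 active = inhibition above a set limit, derived from the sample mean plus 3 SD, cut at about 45% in these data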
# * hit, by the source's call; . = no result given. In the library only some 4.8% were active in any assay of this set; here they are far more common.
SMILES,STAT1 activator,FLuc act counter,APP 5'UTR act,FLuc inhib CS,NF-kB expr up,APP transl inh
CC(C)=C1SC(N2CCN(Cc3ccccc3)CC2)=NC1=O,95,1,12,0,1.1,-12
COc1cccc(Sc2ccccc2/C=N/NC(N)=O)c1,96,1.1,-65,-6,1.1,65*
COc1ccc(-c2cnnc(N/N=C/c3ccc(O)c(OC)c3)n2)cc1,118,0.2,-30,81*,1.1,30
COc1ccccc1Oc1c(C)oc2c(CN(C)C)c(O)ccc2c1=O,94,1.1,6,-7,1.1,-6
COC(=O)c1cc(NC(=O)CSC2=NCCS2)cc(C(=O)OC)c1,91,1,0,-3,1.3,0
CCc1ccc(OCC(=O)N2CCN=C2c2ccccc2)cc1,96,1,-15,0,0.94,15
O=C(COC(=O)C1CC(=O)N(Cc2ccccc2)C1)Nc1ccc2c(c1)OCO2 (configuration not stated),106,1.1,-53,-7,1.1,53*
Cc1cc(N/N=C\c2ccccc2)nc(-c2ccccc2O)n1,112,0.4,21,65*,1.2,-21
c1ccc2c(COn3nnc4ccccc43)cccc2c1,128,1,110,4,3.4*,-110
Cc1ccc2nc(-c3ccc(S(=O)(=O)N4CCOCC4)cc3)cn2c1,104,1,-13,-2,0.93,13
Cc1ccc(OCCSc2ncccn2)c(C)c1,136*,0.6,168*,36,5.5*,-168
O=S(=O)(c1ccc(S(=O)(=O)N(Cc2cccs2)CC2CCCO2)cc1)N1CCCCC1 (configuration not stated),129*,1,21,-4,1.4,-21
CCCCC(=O)NNC(=S)NCc1ccccc1,97,1,9,-1,1.1,-9
COc1nc(C)nc2c1sc1nc3c(cc12)COC(C)(C)C3,137*,1,55,5,2.6,-55
N#Cc1ccccc1COc1ccc(/C=C/C(=O)O)cc1,83,0.8,-60,23,0.56,60*
O=C(O)Cn1nnnc1SCC(=O)Nc1ccc(F)cc1F,93,1.1,18,-7,1.3,-18
O=C(Nc1nc2cc3c(cc2s1)OCCO3)c1cccc(N2C(=O)CCC2=O)c1,110,0.2,6,81*,1.3,-6
Fc1ccc(N2CCN(Cc3cnc(Cl)s3)CC2)cc1,94,1.1,1,-11,0.94,0
COc1ccc(NC(=O)c2ccc3c(c2)OCO3)cc1[N+](=O)[O-],139*,0.7,37,26,1.2,-37
CC(C)CC1(C)NC(=O)N(CC(=O)Nc2cccc(S(=O)(=O)N(C)c3ccccc3)c2)C1=O (configuration not stated),94,1,16,-4,1,-16
COc1ccc(-c2nnn(CC(=O)N(CCCN3CCOCC3)C(C(=O)NC3CCCC3)c3ccco3)n2)cc1 (configuration not stated),96,1,-8,-4,1.3,8
CC(=O)c1sc(NC(=O)C(C)(C)C)nc1C,98,1,12,-5,1.3,-12
O=[N+]([O-])c1ccc(-c2ccc(/C=N/Nc3nc(N4CCCC4)nc(N4CCCC4)n3)o2)cc1,96,1.1,4,-8,1.3,-4
CCNC(=S)Nc1ccc(-c2nc3ccccc3[nH]2)cc1,132*,0.5,110,51*,2.6,-110
O=C(N1CCN(c2ccccn2)CC1)C(Cl)(Cl)Cl,104,1,10,0,1.8,-10
SMILES,STAT1 activator,FLuc act counter,APP 5'UTR act,FLuc inhib CS,NF-kB expr up,APP transl inh
O=C(COC(=O)c1ccccc1C(=O)c1ccc(Cl)c([N+](=O)[O-])c1)NC1CC1,84,1.1,-48,-8,0.66,48*
CCOc1ccccc1NC(=O)C1CCN(S(=O)(=O)c2cccc3cccnc23)CC1,.,1.1,-4,-11,0.4,4
O=C1NC(Cc2c[nH]c3ccccc23)C(=O)N1Cc1ccc(CN2C(=O)NC(Cc3c[nH]c4ccccc34)C2=O)cc1 (configuration not stated),90,1,14,0,0.54,-14
O=C(Nc1ccccc1)Nc1cccc2nsnc12,140*,0.7,121,28,4.3*,-121
O=C(Nc1ccc(C(F)(F)F)cc1)c1ccccc1Br,129*,1,30,-4,2.3,-30
Cc1ccc(C(=O)/C=C2\NCC(C)NC2=O)cc1 (configuration not stated),110,0.3,117,69*,2.3,-118
CCCN1CCC(=NNc2ccc(S(=O)(=O)N3CCOCC3)cc2[N+](=O)[O-])CC1,99,1,-88,-1,1.2,88*
Cc1ccccc1C(=O)Nc1ccc2c(c1)OCO2,107,0.3,177*,74*,4.8*,-177
COc1ccc(-c2cc(-c3cc(F)ccc3O)[nH]n2)cc1OC,106,1,136*,-1,2.9,-136
CC(C)c1ccc(/C=N/NC(=O)c2c(Cl)cnn2C)cc1,138*,0.1,117,93*,5.2*,-117
COc1ccc(C(=O)NC(Nc2ccccc2)C(Cl)(Cl)Cl)cc1 (configuration not stated),96,1.1,-9,-8,0.68,9
COc1cc(/C=C/c2ccc3cccc([N+](=O)[O-])c3n2)ccc1OCC(=O)O,102,0.4,19,58*,0.96,-19
COc1ccc(-c2nc(-c3cccc(C)c3)no2)cc1OC,138*,1,3,0,2.8,-3
COc1cc(/C=C2\C(=N)N3N=CSC3=NC2=O)cc(Br)c1OC(=O)c1ccco1,97,1.1,-23,-13,1.3,23
O=C(N/N=C/c1cccs1)C(=O)Nc1cccc(Cl)c1,110,1,-6,-2,1.2,6
CCOC(=S)SCC(=O)N1CCc2ccccc2C1C1C(=O)CCCC1=O (configuration not stated),97,1,20,-4,0.98,-20
Cc1ccc(NC(=O)N2CCc3ccccc32)cc1,90,0.1,170*,90*,8.1*,-170
COc1ccccc1CCc1nnc(CCC(=O)N(C)Cc2ccncc2C)o1,95,1.1,18,-8,1.1,-18
CC1(C)C2CC=C(/C=N/NC(=O)c3ccccc3Br)C1C2 (configuration not stated),94,1,-14,-2,1,14
Cc1cc(C)n(-c2nc3ccccc3c(=O)n2OCC(=O)N(C)C)n1,97,1,-3,-2,1.2,3
c1csc(-c2noc(COc3ccc4c(c3)CCCC4)n2)c1,132*,0.9,126,5,4.4*,-126
CCOC(=O)c1sc(NC(C)=O)cc1C,98,1,10,-2,1,-10
CC1=C(C(=O)OC(C)C)C(c2ccccn2)n2ncnc2N1 (configuration not stated),100,1.1,16,-6,1.1,-16
CC12CCC(C/C1=N\N=C1\NC(=O)/C(=C\c3ccc(Cl)cc3)S1)C2(C)C (configuration not stated),109,1,6,0,0.95,-6
